Activity calls are given as the source filed them.
How the values were obtained:
[1] = target: T1, Ubiquitin-like modifier-activating enzyme 1 (Homo sapiens) (UniProt P22314); test: Binding affinity to UBA1 in human Jurkat cells at 150 uM followed by UV irradiation for 30 mins with Wood's glass filtered medium pressure mercury arc light prior to cell lysis measured after denaturing wash by SDS-PAGE based pull down assay
T1 sequence (whole entry): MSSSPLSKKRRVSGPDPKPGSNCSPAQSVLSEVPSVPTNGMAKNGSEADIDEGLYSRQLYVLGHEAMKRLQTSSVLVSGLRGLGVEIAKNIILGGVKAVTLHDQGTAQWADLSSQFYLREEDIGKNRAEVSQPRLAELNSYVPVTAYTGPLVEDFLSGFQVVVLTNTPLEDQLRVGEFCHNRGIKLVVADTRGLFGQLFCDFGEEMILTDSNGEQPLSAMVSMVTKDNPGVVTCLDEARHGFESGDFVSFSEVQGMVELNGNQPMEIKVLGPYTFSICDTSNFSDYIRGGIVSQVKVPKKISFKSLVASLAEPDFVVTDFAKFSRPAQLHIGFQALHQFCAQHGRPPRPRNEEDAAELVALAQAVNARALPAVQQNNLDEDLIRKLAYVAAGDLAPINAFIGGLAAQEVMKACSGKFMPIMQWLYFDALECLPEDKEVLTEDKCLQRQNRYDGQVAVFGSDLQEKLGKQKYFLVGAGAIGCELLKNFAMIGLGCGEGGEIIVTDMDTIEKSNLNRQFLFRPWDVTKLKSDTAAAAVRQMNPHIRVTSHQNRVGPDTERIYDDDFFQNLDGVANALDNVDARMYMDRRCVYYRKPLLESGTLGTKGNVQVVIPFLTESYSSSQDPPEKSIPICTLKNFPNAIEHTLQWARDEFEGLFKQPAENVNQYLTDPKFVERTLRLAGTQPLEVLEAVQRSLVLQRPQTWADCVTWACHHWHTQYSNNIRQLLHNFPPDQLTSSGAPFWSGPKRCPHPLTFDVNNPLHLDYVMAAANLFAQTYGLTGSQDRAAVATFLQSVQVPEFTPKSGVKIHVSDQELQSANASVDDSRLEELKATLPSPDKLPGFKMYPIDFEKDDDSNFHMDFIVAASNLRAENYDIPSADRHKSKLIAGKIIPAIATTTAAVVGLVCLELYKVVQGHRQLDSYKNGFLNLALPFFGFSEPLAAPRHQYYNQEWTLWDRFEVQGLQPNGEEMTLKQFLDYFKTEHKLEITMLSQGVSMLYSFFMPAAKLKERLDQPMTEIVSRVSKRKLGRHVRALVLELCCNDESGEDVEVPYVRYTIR
Procedure, shortened: (§1)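 Jurkat cells were grown in RPMI with 10% FBS (about 15×10^6 cells) and treated 2 h with 150 μM BioQ in 3% aqueous DMSO. They were heat-shocked at 43 °C for 30 min, recovered 1 h at 37 °C, and UV-irradiated (320–400 nm, peak 365 nm, 30 min, 4 °C) before or after sonication lysis. Streptavidin-agarose capture ran 1 h. Beads were washed ≥3× with lysis buffer or 2% SDS Tris pH 7.4, boiled, run on 12% SDS-PAGE and silver-stained.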

[2] = target: T2, Splicing factor 3B subunit 3 (Homo sapiens) (UniProt Q15393); test: Binding affinity to SF3B3 in human Jurkat cells at 150 uM followed by UV irradiation for 30 mins with Wood's glass filtered medium pressure mercury arc light prior to cell lysis measured after denaturing wash by SDS-PAGE based pull down assay; procedure, shortened: as §1
T2 sequence (whole entry): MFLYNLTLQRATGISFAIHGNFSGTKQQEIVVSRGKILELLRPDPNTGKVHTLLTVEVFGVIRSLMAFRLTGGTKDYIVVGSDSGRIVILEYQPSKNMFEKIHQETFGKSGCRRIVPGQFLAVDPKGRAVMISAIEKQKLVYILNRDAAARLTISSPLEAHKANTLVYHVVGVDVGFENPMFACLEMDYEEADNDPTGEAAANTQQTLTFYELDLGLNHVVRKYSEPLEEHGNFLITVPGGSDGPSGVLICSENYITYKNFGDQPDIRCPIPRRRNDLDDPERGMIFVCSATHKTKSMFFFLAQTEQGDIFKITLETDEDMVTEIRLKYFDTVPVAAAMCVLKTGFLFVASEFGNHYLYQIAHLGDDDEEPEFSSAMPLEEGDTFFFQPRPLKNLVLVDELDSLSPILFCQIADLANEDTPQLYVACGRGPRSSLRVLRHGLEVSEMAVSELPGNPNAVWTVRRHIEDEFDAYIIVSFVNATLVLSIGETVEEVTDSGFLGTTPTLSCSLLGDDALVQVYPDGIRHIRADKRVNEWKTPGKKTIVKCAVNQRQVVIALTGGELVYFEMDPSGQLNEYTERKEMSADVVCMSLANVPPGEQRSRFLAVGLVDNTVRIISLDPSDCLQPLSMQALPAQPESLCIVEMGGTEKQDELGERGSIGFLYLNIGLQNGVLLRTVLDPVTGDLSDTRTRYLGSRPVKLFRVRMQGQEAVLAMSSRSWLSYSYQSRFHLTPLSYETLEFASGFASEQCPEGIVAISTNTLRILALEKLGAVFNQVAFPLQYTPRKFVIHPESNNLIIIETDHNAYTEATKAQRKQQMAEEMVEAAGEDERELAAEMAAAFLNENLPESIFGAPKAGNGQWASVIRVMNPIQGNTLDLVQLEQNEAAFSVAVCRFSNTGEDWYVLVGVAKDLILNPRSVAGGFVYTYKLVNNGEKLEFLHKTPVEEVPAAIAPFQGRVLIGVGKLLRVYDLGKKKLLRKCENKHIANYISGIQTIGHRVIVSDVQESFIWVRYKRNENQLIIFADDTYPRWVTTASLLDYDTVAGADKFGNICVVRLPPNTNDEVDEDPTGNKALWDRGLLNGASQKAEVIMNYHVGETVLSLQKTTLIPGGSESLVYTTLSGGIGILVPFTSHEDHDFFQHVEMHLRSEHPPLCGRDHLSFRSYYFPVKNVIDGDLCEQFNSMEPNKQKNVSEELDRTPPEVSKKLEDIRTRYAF

[3] = target: ATP synthase F(1) complex subunit alpha, mitochondrial (Homo sapiens) (UniProt P25705); test: Binding affinity to ATP5A1 in human Jurkat cells at 150 uM followed by UV irradiation for 30 mins with Wood's glass filtered medium pressure mercury arc light prior to cell lysis measured after denaturing wash by LC-MS/MS based pull down assay
Procedure, shortened: (§2)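 Silver-stained bands from cells irradiated before lysis were excised, destained, reduced with 10 mM DTT, alkylated with 50 mM iodoacetamide and digested with trypsin overnight. Peptides were extracted in 1% TFA/50% acetonitrile. Nano-C18 LC used a 2–50% acetonitrile gradient with 0.1% formic acid over 50 min at 260 nL/min, followed by MS/MS identification.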

[4] = target: Actin, cytoplasmic 1 (Homo sapiens) (UniProt P60709); test: Binding affinity to ACTB in human Jurkat cells at 150 uM followed by UV irradiation for 30 mins with Wood's glass filtered medium pressure mercury arc light prior to cell lysis measured after denaturing wash by LC-MS/MS based pull down assay; procedure, shortened: as §2
Jurkat = test: Binding affinity to quercetin binding protein in human Jurkat cells at 150 uM followed by UV irradiation for 30 mins with Wood's glass filtered medium pressure mercury arc light before cell lysis measured after denaturing wash by SDS-PAGE based pull down assay; procedure, shortened: as §1

Measured: Activity

Chain of ATP synthase F(1) complex subunit alpha, mitochondrial (Homo sapiens) (P25705 whole entry, one chain of several): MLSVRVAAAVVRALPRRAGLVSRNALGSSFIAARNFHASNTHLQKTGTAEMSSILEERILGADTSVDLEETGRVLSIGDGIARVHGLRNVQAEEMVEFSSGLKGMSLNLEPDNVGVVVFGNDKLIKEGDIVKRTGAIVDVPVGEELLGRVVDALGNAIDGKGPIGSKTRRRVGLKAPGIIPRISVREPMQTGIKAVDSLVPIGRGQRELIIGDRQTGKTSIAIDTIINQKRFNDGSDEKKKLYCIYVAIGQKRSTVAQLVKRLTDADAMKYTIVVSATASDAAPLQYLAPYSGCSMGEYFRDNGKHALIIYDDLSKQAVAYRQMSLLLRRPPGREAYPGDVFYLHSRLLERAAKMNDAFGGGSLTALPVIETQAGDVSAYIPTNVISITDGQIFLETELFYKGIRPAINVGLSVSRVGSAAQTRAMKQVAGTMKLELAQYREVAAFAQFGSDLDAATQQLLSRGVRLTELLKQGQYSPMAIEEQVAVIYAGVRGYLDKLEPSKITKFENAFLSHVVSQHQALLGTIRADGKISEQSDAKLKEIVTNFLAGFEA

O=C(CCCC[C@@H]1SC[C@@H]2NC(=O)N[C@@H]21)NCCOCCOCCNC(=O)COc1cc(O)c2c(=O)c(O)c(-c3ccc(O)c(O)c3)oc2c1
active: all assays above

Source: ChEMBL document CHEMBL2062417, “Biotinylated quercetin as an intrinsic photoaffinity proteomics probe for the identification of quercetin target proteins” (Bioorg Med Chem, 2011)
